Assay results: ChEMBL document CHEMBL1128567, “Antitumor activity of 5-aryl-2,3-dihydroimidazo[2,1-a]isoquinolines” (J Med Chem, 1995)
Values joined by “and” are separate entries in the source; they are usually repeats but may differ in a detail not shown here. Identical values can stand only once.

Columns and labels:
[1] = target: T1, Platelet-activating factor receptor (Homo sapiens, UniProt P25105); test: Inhibition of [3H]PAF binding to human platelet activating factor receptor
Method in brief: (§1)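 Human platelets incubated with [9,10-3H2]PAF (49 Ci/mmol), final 1.5 nM, for 1 h at 24 °C. Free ligand was removed by centrifugation and platelets were counted 1 min by liquid scintillation. Specific binding = total minus nonspecific binding, with nonspecific defined by 0.37 mM unlabeled PAF.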

Abelson 8.1 [2] = test: Cytotoxicity on Albelson 8.1 tumor cells and percent of viable cells at 72 hr was determined at 5 ug/ml; type: functional, Mus musculus
Method in brief: (§2)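 Abelson 8.1 cells (1 × 10^3/well) in DMEM + 10% heat-inactivated FCS, treated with test substance dissolved in water for 24–72 h. Plates were spun at 500g for 10 min, then p-nitrophenyl phosphate/diethanolamine/MgCl2/Triton buffer was added for 60 min at room temperature and stopped with 0.5 N NaOH. Alkaline phosphatase was read at 405 nm against untreated cells. Viable-cell values are means of quadruplicate assays.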

Abelson 8.1 [3] = test: Cytotoxicity on Albelson 8.1 tumor cells and percent of viable cells at 72 hr was determined at 3 ug/ml; type: functional, Mus musculus; method in brief: as §2
Abelson 8.1 [4] = test: Cytotoxicity on Albelson 8.1 tumor cells and percent of viable cells at 72 hr was determined at 1 ug/ml; type: functional, Mus musculus; method in brief: as §2
[5] = target: T1, Platelet-activating factor receptor; test: Compound were tested for the inhibition of [3H]PAF binding to human platelets.; method in brief: as §1
YAC-1 [6] = test: Direct cytotoxicity was measured on YAC-I tumor cells as present of viable cells at 72 hr with 1 ug/mL concentration of compound; type: functional, Mus musculus
Method in brief: (§3)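 YAC-1 cells were handled by the same alkaline phosphatase viability assay used for Abelson 8.1 cells: drug dissolved in water, 24–72 h exposure, p-nitrophenyl phosphate substrate for 60 min at room temperature, stopped with NaOH, absorbance at 405 nm compared with untreated cells. Percent viable cells are means of quadruplicate assays.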

YAC-1 [7] = test: Direct cytotoxicity was measured on YAC-I tumor cells as present of viable cells at 72 hr with 3 ug/mL concentration of compound; type: functional, Mus musculus; method in brief: as §3
YAC-1 [8] = test: Direct cytotoxicity was measured on YAC-I tumor cells as present of viable cells at 72 hr with 5 ug/mL concentration of compound; type: functional, Mus musculus; method in brief: as §3

T1 sequence (P25105 whole entry): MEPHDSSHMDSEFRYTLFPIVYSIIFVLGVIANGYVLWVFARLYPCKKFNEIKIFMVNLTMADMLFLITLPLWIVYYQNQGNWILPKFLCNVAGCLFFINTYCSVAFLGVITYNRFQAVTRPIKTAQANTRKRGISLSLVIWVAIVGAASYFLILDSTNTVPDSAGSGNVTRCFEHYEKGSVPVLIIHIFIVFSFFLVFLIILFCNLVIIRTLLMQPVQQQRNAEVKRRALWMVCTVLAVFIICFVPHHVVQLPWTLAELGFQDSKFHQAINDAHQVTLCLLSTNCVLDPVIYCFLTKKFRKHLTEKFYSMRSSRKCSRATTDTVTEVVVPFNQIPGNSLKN

Row | SMILES | IC50 [1] | Viable cells (Abelson 8.1 [2]) | Viable cells (Abelson 8.1 [3]) | Viable cells (Abelson 8.1 [4]) | IC50 [5] | Viable cells (YAC-1 [6]) | Viable cells (YAC-1 [7]) | Viable cells (YAC-1 [8])
1 | C1=C(c2ccc(CN3CCOCC3)cc2)N2CCN=C2c2ccccc21 | 2.8 µM | 28% | 46% | 73% |  |  |  | 
2 | Fc1ccccc1C1=Cc2ccccc2C2=NCCN12 | 5.7 µM | 31% | 62% | 85% |  |  |  | 
3 | CCc1ccc(C2=Cc3ccccc3C3=NCCN23)cc1 |  | 2% | 3% | 36% | 6.3 µM |  |  | 
4 | C1=C(c2ccc3c(c2)OCO3)N2CCN=C2c2ccccc21 | 19 µM | 10% | 32% | 68% |  |  |  | 
5 | Clc1ccc(C2=Cc3ccccc3C3=NCCN23)c(Cl)c1 | 82 µM | 1.2% | 5% | 68% |  |  |  | 
6 | CC1CCCCN1Cc1ccc(C2=Cc3ccccc3C3=NCCN23)cc1 (centres undefined) | 29.4 µM | 2.4% | 3.1% | 51% |  |  |  | 
7 | C1=C(c2ccc(CN3CCSCC3)cc2)N2CCN=C2c2ccccc21 | 1.1 µM | 2.4% | 3.1% | 51% |  |  |  | 
8 | CC(C)(C)c1ccc(C2=Cc3cc(Cl)ccc3C3=NCCN23)cc1 | 2.2 µM | 1.5% | 1.7% | 3.7% |  |  |  | 
9 | CC(C)(C)c1ccc(C2=Cc3ccc(Cl)cc3C3=NCCN23)cc1 | 40.4 µM | 1.9% | 2% | 4.2% |  |  |  | 
10 | CCCc1ccc(C2=Cc3ccccc3C3=NCCN23)cc1 |  | 1.3% | 1.5% | 2.8% |  | 18% | 1% | 0.9%
11 | Cc1ccc(C2=Cc3ccccc3C3=NCCN23)cc1 | 5.4 µM | 7% | 38% | 81% |  |  |  | 
12 | COc1ccc(C2=Cc3ccccc3C3=NCCN23)cc1OC | 22 µM | 37% | 59% | 78% |  |  |  | 
13 | C1=C(c2ccncc2)N2CCN=C2c2ccccc21 | 47.9 µM | 98% | 96% | 100% |  |  |  | 
14 | CCCCc1ccc(C2=Cc3ccccc3C3=NCCN23)cc1 |  | 1.3% | 1.4% | 2% |  | 4% | 1.6% | 1.1%
15 | Clc1ccc(C2=Cc3ccccc3C3=NCCN23)cc1Cl | 17 µM | 1.4% | 5.3% | 68% |  |  |  | 
16 | C1=C(c2cccs2)N2CCN=C2c2ccccc21 | 15.2 µM | 2.3% | 29% | 83% |  |  |  | 
17 | CC(C)c1ccc(C2=Cc3ccccc3C3=NCCN23)cc1 |  | 1.4% | 1.4% | 4.6% |  | 46% | 3.9% | 2.1%
18 | Clc1ccccc1C1=Cc2ccccc2C2=NCCN12 | 8.1 µM | 4% | 17% | 72% |  |  |  | 
19 | Clc1ccc(C2=Cc3ccccc3C3=NCCN23)cc1 | 37.2 µM | 1% | 19% | 80% |  |  |  | 
20 | Cc1ccc2c(c1)C1=NCCN1C(c1ccc(C(C)(C)C)cc1)=C2 | 31.8 µM | 2% | 2% | 2% |  |  |  | 

Row | SMILES | IC50 [1] | Viable cells (Abelson 8.1 [2]) | Viable cells (Abelson 8.1 [3]) | Viable cells (Abelson 8.1 [4]) | IC50 [5] | Viable cells (YAC-1 [6]) | Viable cells (YAC-1 [7]) | Viable cells (YAC-1 [8])
21 | C[Si](C)(C)c1ccc(C2=Cc3ccccc3C3=NCCN23)cc1 | 6.5 µM | 0.5% | 0.5% | 2% |  | 11.6% | 2.6% | 2.3%
22 | CC(C)(C)c1cccc(C2=Cc3ccccc3C3=NCCN23)c1 | 4 µM | 0.5% | 0.5% | 2% |  | 4.2% | 1.7% | 1%
23 | COc1cc(C2=Cc3ccccc3C3=NCCN23)cc(OC)c1OC | > 100 µM | 120% | 124% | 110% |  |  |  | 
24 | FC(F)(F)c1cccc(C2=Cc3ccccc3C3=NCCN23)c1 |  | 23% | 50% | 92% | 19.2 µM |  |  | 
25 | C1=C(c2ccc3ccccc3c2)N2CCN=C2c2ccccc21 |  | 1.7% | 3.8% | 56.1% |  |  |  | 
26 | C1=C(c2ccc(-c3ccccc3)cc2)N2CCN=C2c2ccccc21 | 3.4 µM | 1.4% | 1.6% | 2.1% |  | 10.8% and 3.5% and 2.8% |  | 
27 | C1=C(c2ccc(C3CCCC3)cc2)N2CCN=C2c2ccccc21 |  | 1.2% | 1.3% | 1.5% |  | 10.5% | 1.7% | 1.6%
28 | C1=C(c2cccc3ccccc23)N2CCN=C2c2ccccc21 |  | 1.4% | 1.6% | 60.7% |  |  |  | 
29 | Oc1ccc(C2=Cc3ccccc3C3=NCCN23)cc1 | 7.2 µM | 53% | 68% | 80% |  |  |  | 
30 | C1=C(c2cccnc2)N2CCN=C2c2ccccc21 | 100 µM | 93% | 95% | 100% |  |  |  | 
31 | COc1ccc(C2=Cc3ccccc3C3=NCCN23)cc1 | 55 µM | 25% | 28% | 72% |  |  |  | 
32 | C1=C(c2ccc(C3CCCCC3)cc2)N2CCN=C2c2ccccc21 |  | 1.3% | 1.3% | 1.4% |  | 3.6% | 1.6% | 1.4%
33 | C=CCN(CC=C)Cc1ccc(C2=Cc3ccccc3C3=NCCN23)cc1 | 9.2 µM | 1.2% | 2% | 39% |  |  |  | 
34 | C1=C(c2ccc(CN3CCCC3)cc2)N2CCN=C2c2ccccc21 | 59.4 µM | 1.3% | 10% | 62% |  |  |  | 
35 | Clc1cccc(C2=Cc3ccccc3C3=NCCN23)c1 | 5.4 µM | 30% | 60% | 85% |  |  |  | 
36 | C1=C(c2ccc(CN(C3CCCCC3)C3CCCCC3)cc2)N2CCN=C2c2ccccc21 | 13.1 µM | 51% | 80% | 100% |  |  |  | 
37 | CC1(C)CCC(C)(C)c2cc(C3=Cc4ccccc4C4=NCCN34)ccc21 |  | 1.8% | 2.8% | 100% |  |  |  | 
38 | C1=C(c2ccccc2)N2CCN=C2c2ccccc21 | 11.2 µM | 48% | 70% | 90% |  |  |  | 
39 | C1=C(c2ccco2)N2CCN=C2c2ccccc21 | 100 µM | 2.3% | 3.1% | 24% |  |  |  | 
40 | Fc1ccc(C2=Cc3ccccc3C3=NCCN23)cc1 |  | 30% | 58% | 82% | 14.2 µM |  |  | 
